Fibroblast inh: blocks proliferation of human lung fibroblasts. LL 47 human lung fibroblast viability, ATP luminescence; hits give low values. viability, % at 10 µM. 1.1% of 85,000 active. AID 719;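 active = viability at or below 50% in the single dose screen; inactive = viability above 50%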;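 note: compound exposure lasted 72 h before the ATP readout; 100% = median luminescence of untreated cell-only wells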
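Signal: luminescent ATP detection, CellTiter-Glo; assay system: LL 47 human lung fibroblasts; input: 1,150 cells/well; incubation: overnight cell rest, 72 h compound treatment at 37 °C; measure: % viability versus median cells-only luminescence; medium: IMEM growth medium with 15% fetal bovine serum; dosing: compound addition at 0.1% DMSO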
H69AR inhibit: growth inhibitors of human H69AR lung tumor cells; H69AR lung tumor viability, ATP luminescence, 72 h; hits give low values; viability, % at 10 µM; 6% of 85,000 active; AID 598;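 active = viability at or below 40%; inactive = viability above 40%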;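 note: multidrug resistant small cell line overexpressing MRP-1 efflux transporter; 100% = mean luminescence of untreated control wells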
Jurkat tox 60K: reduces viability or proliferation of Jurkat cells | Jurkat E6.1 viability, ATP luminescence, 48 h | inhibition, % at 4 µM | 1.2% of 56,000 active;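 active = inhibition above the mean inhibition of all tested compounds plus 3 SD, cut at about 28% in these data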
HUVEC inhibit: blocks proliferation of human endothelial cells; viability, % at 10 µM (by protocol); HUVEC proliferation, CellTiter-Glo luminescence, 72 h; hits give low values; 1.1% of 86,000 active;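 active = viability at or below 30%; inactive = viability above 30%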;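 note: 100% = median luminescence of DMSO-only cell control wells on each plate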
Numbers without * were called inactive; x = no result given. In the library only some 6.6% were active in any assay of this set; here they are far more common.

SMILES	Fibroblast inh	H69AR inhibit	Jurkat tox 60K	HUVEC inhibit
COc1cccc2c(=O)c(SC(F)(F)C(F)C(F)(F)F)c(C)[nH]c12 (centres undefined)	87	17*	x	57
Cc1ccc(-n2c(C)c3c(C)nnc(C)c3c2C)cc1C	93	32*	x	102
O=C(/C=C/NNC(=O)c1ccccc1)c1ccccc1	20*	87	x	101
CSc1cc(-c2ccccc2)n(Cc2ccc(Cl)cc2Cl)c(=O)c1C#N	94	36*	x	93
CC(=O)c1cnc(N(C)C)s1	101	94	x	98
CCCn1c(N)c(C(=O)CSc2nnc(Cc3ccccc3)o2)c(=O)n(C)c1=O	97	83	x	83
Cc1cc2nc(C3CCN(Cc4nnnn4Cc4cccs4)CC3)[nH]c2cc1C	62	15*	19	64
O=C(Cc1csc(N2CCOCC2)n1)N/N=C/c1ccc(F)cc1	105	115	x	88
O=C(c1cc2nc(-c3ccccc3)cc(-c3ccccc3)n2n1)N1CCN(C(=O)c2ccco2)CC1	89	25*	1	71
CCOC(=O)c1ccccc1NC(=O)CN(c1ccccc1)S(=O)(=O)N(C)C	98	38*	1	81
CCC1CCCCN1S(=O)(=O)c1ccc(C(=O)Nc2nnc(-c3cccs3)o2)cc1 (centres undefined)	71	20*	82*	64
COc1ccc(NC(=O)C(C)Oc2ccc(/C(C)=N\O)cc2)cc1 (centres undefined)	96	93	7	96
CC(C)c1ccc2c(c1)C1(NN=C(c3ccccc3)S1)C(=O)N2 (centres undefined)	43*	18*	x	3.4*
COc1ccccc1C1CC(=O)Nc2cc3c(cc21)OCCO3 (centres undefined)	56	22*	92*	46
CCOC(=O)Cc1csc(NC(=O)c2ccc(Cl)nc2)n1	96	29*	x	83
Cc1ccc(OCCn2cc(/C(N)=N/O)c3ccccc32)cc1C	89	35*	10	88
CC(=O)c1c(C)nc2cc(Cl)ccc2c1N	94	94	3	91
CCc1nc(N2CCN(C(=O)c3ccccc3)CC2)c(C#N)c2c1COC(C)(C)C2	96	73	x	80
CCOC(=O)c1c(-c2ccc(C)o2)csc1NC(=O)CSc1nncs1	97	31*	4	89
CCOC(=O)N1CCN(S(=O)(=O)c2ccc(C(=O)Nc3nc4ccccc4s3)cc2)CC1	84	13*	-6	68
CCc1ccc(C(=O)/C=C/c2ccc([N+](=O)[O-])o2)cc1	15*	2.6*	x	21*
CN1C2C=C3C(C#N)=C(N)C(C#N)(C#N)[C@@H](c4cccs4)C3C1CC2 (some centres undefined)	90	75	x	94
CCn1c(C2CC(=O)N(Cc3ccccc3)C2)nc2ccccc21 (centres undefined)	92	85	-3	90
Cn1c(=O)c(NCCO)c2c3c(cccc31)C(=O)c1ccccc1-2	100	55	x	46
Cc1c(C(=O)Nc2ccc(F)cc2)oc2ccc(S(=O)(=O)N3CCC4(CC3)OCCO4)cc12	90	33*	9	67
SMILES	Fibroblast inh	H69AR inhibit	Jurkat tox 60K	HUVEC inhibit
CCOC(=O)Cc1cc(=O)n2[nH]c(-c3ccccc3)cc2n1	100	107	x	93
COC(=O)c1ccccc1S(=O)(=O)N1Cc2cc([N+](=O)[O-])ccc2Oc2ccccc21	88	73	x	92
Cc1ccc(NC(=O)c2cc(-c3cccc(O)c3)on2)cc1C	94	95	1	81
O=C(NCC1CCCO1)c1ccc(CS(=O)(=O)c2ccc(Cl)cc2)o1 (centres undefined)	93	96	x	93
CC1(C)Cc2c(C#N)c(N3CCN(C(=O)c4ccccc4)CC3)nc(Cc3ccccc3)c2CO1	97	29*	x	83
Nc1ccc(-c2nc3c(Cl)cc(N)cc3[nH]2)cc1	96	31*	9	110
Cc1ccc(-c2nnc3n2N=C(c2ccc(Br)cc2)CS3)cc1	70	6.1*	-3	60
Cc1nn(CC(O)c2ccccc2)c(C)c1Br (centres undefined)	105	91	x	94
CCOC(=O)c1oc2ccc(S(=O)(=O)n3nc(-c4ccccc4)cc3N)cc2c1C	92	86	x	100
Cc1ccccc1CS(=O)(=O)c1nnc([C@H](CC(C)C)NC(=O)OC(C)(C)C)o1	3.9*	76	19	73
Cc1ccccc1NS(=O)(=O)c1ccc2[nH]cc(C(=O)N(C)Cc3ccco3)c(=O)c2c1	x	x	2	x
CCCS(=O)(=O)c1c(S(=O)(=O)CCC)c2ccccn2c1C(=O)OC	97	85	x	106
CCOC(=O)N1CCN(C(=O)Cc2ccsc2)CC1	104	95	-5	108
Cc1cc(NC(=O)CCNS(=O)(=O)c2cc(Br)cnc2N)ccc1Br	91	31*	x	48
Cc1cc(C)c2nc(SCC#N)cc(C)c2c1	83	24*	8	83
COc1ccc(C(=O)Nc2cc(OC)nc(OC)n2)cc1	108	88	x	112
CCSc1cc(C)nc2c(-c3ccccc3)c(C)nn12	97	76	x	110
Cc1cccc(-c2nnc(SCC(=O)Nc3nc4c(s3)CCCC4)n2C)c1	97	70	x	81
COC(=O)c1ccc(N(C(=O)c2ccco2)C(C(=O)NC2CCCC2)c2ccco2)cc1 (centres undefined)	96	79	x	100
CCn1c(SCC(=O)c2ccc(F)cc2)nnc1-c1ccoc1C	102	94	2	102
COC(=O)c1[nH]c2ccc(Br)cc2c1NC(=O)CN1CCN(C2CCCCC2)CC1	16*	2.9*	3	5.7*
O=C1C2=C(NC(=S)NC2c2ccc(Cl)cc2)NC(c2ccc(Cl)cc2)N1c1ccc(Cl)cc1 (centres undefined)	98	0.1*	x	7.6*
Cc1n[nH]c(C)c1S(=O)(=O)N(CC(=O)Nc1ccc2c(c1)OCCO2)c1ccc(C(C)C)cc1	87	73	0	78
COC(=O)c1cc(=O)n(Cc2ccc3c(c2)OCO3)c(=Nc2ccccc2)s1	89	12*	3	54
CC(C)Oc1ccc(C2/C(=C(/O)c3ccc(F)cc3)C(=O)C(=O)N2CCCN(C)C)cc1 (centres undefined)	105	100	-10	96
SMILES	Fibroblast inh	H69AR inhibit	Jurkat tox 60K	HUVEC inhibit
O=[N+]([O-])c1ccc(Oc2cccc(Br)c2)c2ccncc12	84	18*	x	77
COc1ccccc1N1CCN(CCCNC(=O)Nc2ccccc2C)CC1	95	99	x	120
CCCCNC(=O)c1c(O)c2cccc3c2n(c1=O)CCC3	92	75	-8	101
O=C(NCCc1ccc(Cl)cc1)C1CCN(S(=O)(=O)N2CCC3(CC2)OCCO3)CC1	x	x	0	x
Cc1cc(NCCCN2CCOCC2)n2ncc(-c3ccccc3)c2n1	86	26*	-5	83
O=C(CSc1nc2ccccc2c(=O)n1CC1CCCO1)NCC1CCCO1 (centres undefined)	109	95	0	102
COc1cccc(/C=N/n2cnc3ccccc32)c1OC	121	30*	x	95
Cc1cc(C)c2c(c1)/C(=C/C(=O)c1ccc(Br)s1)C(=O)N2	15*	1.8*	x	7.1*
Cn1c(=O)c(C(=O)Nc2cnccn2)c(O)c2ccccc21	104	0.6*	-3	98
CN(C(=O)c1cccc(Nc2ccc(-c3ccc4c(c3)OCCO4)nn2)c1)C1CCCCC1	107	17*	x	51
Cc1ccc(S(=O)(=O)c2c(C)nn(C(C)(C)C)c2OC(=O)c2ccc(Br)o2)cc1	102	37*	-5	13*
CCOC(=O)c1c(NC(C)=O)sc2c1CCC(C=NCCCN(CC)CC)=C2Sc1ccccc1	69	0.7*	x	3.2*

Assay outcomes: PubChem, several laboratories
